Results collected from several papers.
Protocols differ between the studies behind these lines.
Plasmepsin II: Plasmepsin II (Plasmodium falciparum, UniProt P46925)
SIRT6: NAD-dependent protein deacylase sirtuin-6 (SIRT6, Homo sapiens, UniProt Q8N6T7)
CCR5: C-C chemokine receptor type 5 (CCR5, Homo sapiens, UniProt P51681)
HTR6: 5-hydroxytryptamine receptor 6 (HTR6, Homo sapiens, UniProt P50406)
PTAFR: Platelet-activating factor receptor (PTAFR, Homo sapiens, UniProt P25105)
PDK4: [Pyruvate dehydrogenase (acetyl-transferring)] kinase isozyme 4, mitochondrial (PDK4, Homo sapiens, UniProt Q16654)

Compound | target | assay | system | conditions | inhibition [%]
O=[N+]([O-])c1ccc(N2CCC(NCCC(O)c3ccc(F)c4ccccc34)CC2)c(C(F)(F)F)c1 (centres unmarked) | Plasmepsin II | enzyme activity, inhibitor |  | 5 µM | 9
O=C(NO)c1ccc(C(=O)NOCc2ccc(C(F)(F)F)cc2)cc1 | SIRT6 | enzyme activity, inhibitor, fluorescence |  | 100 µM | 93.3
OCc1cc(C(O)CNCCCCCCOCCCCc2ccccc2)ccc1O (centres unmarked) | CCR5 | calcium signal, antagonist | U87/CD4/CCR5 | 100 µM | 60
CCCCCCCCCCCCNC(=S)NCCCC[C@H](NS(C)(=O)=O)C(=O)N[C@@H](C)C(=O)N[C@@H](CCCNC(=N)N)C(N)=O | SIRT6 | enzyme activity, inhibitor |  | 10 µM | 30
CN(Cc1ccc(NC(=O)C2=Cc3cc(-c4ccc(OCCCO)cc4)ccc3CCC2)cc1)C1CCOCC1 | C-C chemokine receptor type 2 (CCR2, Homo sapiens, UniProt P41597) | ligand displacement, radioligand |  | 1 µM, cell membranes | 51
Nc1ccc(-c2ccncc2)cc1NC(=O)N1CCCC1 | HTR6 | ligand displacement, radioligand |  | 10 µM | 16
O=[N+]([O-])c1ccc(N2CCN(CCC(O)c3csc4ccc(F)cc34)CC2)c(C(F)(F)F)c1 (centres unmarked) | Plasmepsin II | enzyme activity, inhibitor |  | 5 µM | 13
NC(=O)c1ccc(C(=O)NOCc2ccc(Sc3cccc(F)c3)c(C(F)(F)F)c2)cc1 | SIRT6 | enzyme activity, inhibitor, fluorescence |  | 100 µM | 97.6
COc1cc2c3c(c1OCc1ccc(Br)cc1)-c1cc4c(cc1CC3N(C)CC2c1ccccc1)OCO4 (centres unmarked) | 5-hydroxytryptamine receptor 7 (HTR7, Homo sapiens, UniProt P34969) | ligand displacement, radioligand |  | 10 µM | -22.6
CN(C)C1CCN(CC#Cc2nn(C3CCCC3)c3nc(NCc4ccccc4)ncc23)C1 (centres unmarked) | Mitogen-activated protein kinase 13 (MAPK13, Homo sapiens, UniProt O15264) | enzyme activity, inhibitor, FRET |  | 0.1 µM | 1
NC(=O)c1ccc(C(=O)NOCc2ccc(Sc3cc(Cl)cc(Cl)c3)c(C(F)(F)F)c2)cc1 | SIRT6 | enzyme activity, inhibitor, fluorescence |  | 100 µM | 100
CCCNc1nc2ccccc2n1Cc1ccc(Cl)cc1 | HTR6 | ligand displacement |  | 10 µM | 36.6
O=C(Nc1ccc(S(=O)(=O)N2CCC(Cl)CC2)cc1)c1ccc([N+](=O)[O-])o1 | PTAFR | ligand displacement, radioligand |  | 10 µM | 39
CN1CC(Oc2cnc(C#N)cc2-c2ccn3nc(NC(=O)C4CC4)cc3c2)C1 | PDK4 | enzyme activity, inhibitor |  | 1 µM | 2
O=[N+]([O-])c1ccc(N2CCN(CCC(O)c3ccc(F)cc3)CC2)c(C(F)(F)F)c1 (centres unmarked) | Plasmepsin II | enzyme activity, inhibitor |  | 5 µM | 0
C/C(=C\C(=O)OCCCCCCCCC(=O)O)C[C@@H]1OC[C@H](C[C@@H]2O[C@H]2[C@@H](C)[C@H](C)O)[C@@H](O)[C@H]1O | CCR5 | calcium signal, antagonist | U87/CD4/CCR5 | 0.8 µM | 52
CCN(Cc1ccccc1C(F)(F)F)C(=O)C1CCN(S(=O)(=O)c2ccc3[nH]ncc3c2)CC1 | Alpha-1A adrenergic receptor (Adra1a, Rattus norvegicus, UniProt P43140) | ligand displacement, radioligand |  | 10 µM | 12
O=C(NCCNC(=O)c1n[nH]c(=O)c2ccccc12)c1cccc(CN2C(=O)CNC2=O)c1 | Poly [ADP-ribose] polymerase 2 (PARP2, Homo sapiens, UniProt Q9UGN5) | enzyme activity, inhibitor |  | 0.5 µM | ~50
C=CCC1(/C=C(\C)C=C)SC(=O)C(CC)=C1O (racemic) | Nicotinamide N-methyltransferase (NNMT, Homo sapiens, UniProt P40261) | enzyme activity, inhibitor |  | 10 µM | ~35
Cc1ccc(Sc2ccc(CONC(=O)c3ccc(C(N)=O)cc3)cc2C(F)(F)F)cc1 | SIRT6 | enzyme activity, inhibitor, fluorescence |  | 100 µM | 98.6
N=c1n(CCN2CCCCC2)c2ccccc2n1CC(O)c1cccc(Br)c1 (centres unmarked) | Sodium channel protein type 5 subunit alpha (SCN5A, Homo sapiens, UniProt Q14524) | ion current, inhibitor, patch clamp | CHO | 10 µM | 66
CC(C)(C)c1ccc(CONC(=O)c2ccc(C(N)=O)cc2)cc1 | SIRT6 | enzyme activity, inhibitor, fluorescence |  | 100 µM | 95.1
O=C(c1ccc(F)cc1)N(Cc1ccccc1)C1CCCCC1 | PTAFR | cell-free assay |  | 10 µM | 6
NC(=O)c1ccc(C(=O)NOCc2ccc(-n3cccn3)cc2)cc1 | SIRT6 | enzyme activity, inhibitor, fluorescence |  | 100 µM | 91.8
Ic1cccc2cnccc12 | Protein mono-ADP-ribosyltransferase PARP14 (PARP14, Homo sapiens, UniProt Q460N5) | enzyme activity, inhibitor |  | 10 µM | 7
COc1ccccc1CONC(=O)c1ccc(C(N)=O)cc1 | SIRT6 | enzyme activity, inhibitor, fluorescence |  | 100 µM | 60.5
CC/C(=N\NC(=O)NCc1cccc(O)c1)c1ccc(O)c(C)c1O | PDK4 | enzyme activity, inhibitor |  | 0.1 µM | -2.1
NC(=O)c1ccc(C(=O)NOCc2ccc3sc4ccccc4c3c2)cc1 | SIRT6 | enzyme activity, inhibitor, fluorescence |  | 100 µM | 96.2
CCN(CC)c1ccc(C2Nc3ccc(C(=O)c4ccccc4)cc3NC3=C2C(=O)CC(C)(C)C3)cc1 (centres unmarked) | HTR6 | ligand displacement, radioligand |  | 10 µM | 30
